The values that follow come from the array DNA melting data of Ke et al. (doi:10.1101/2024.01.08.574731).

Series [1] can be described thus: melting temperature; fluorescence melt of hairpins on a sequencing array, two-state fit, raised by 9.35 °C to match UV melts. The note with it: sodium 0.088 M. Put shortly: (§1)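 Cy3 fluorescence of library hairpins on a sequenced MiSeq flow cell, with annealed Cy3 and quencher oligos, was imaged in 50 mM Na-HEPES pH 8.0, 25 mM NaCl in 2.5 °C steps up to 60 °C. Signals were normalised to pre-quench Cy3 and to control variants. Melting temperature and folding enthalpy came from bootstrapped two-state fits, inverse-variance combined over four replicates. Fitted temperatures were raised by 9.35 °C to match UV melts.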

Series [2] in a line: folding enthalpy; higher = less favourable; fluorescence melt of hairpins on a sequencing array, two-state fit. The note with it: sodium 0.088 M. Put shortly: as §1

For GCAAAACGAAAGTTGTGC (((.(((....))).))), the Tm in series [1] was 49.1 °C. For the same sequence, in series [2], the folding enthalpy was -34.2 kcal/mol.

Turning to GCAAACCCGAAAGGGTGC (((..(((....)))))), the Tm in series [1] is 51.7 °C. Besides, in series [2], the folding enthalpy was -17.5 kcal/mol.

For GCAAACCGAAAGGTGTGC (((.(((....))).))), the Tm in series [1] turned out to be 57.3 °C. Besides, the folding enthalpy in series [2] is -37.6 kcal/mol.

Take GCAAACGAAAGTTCATGC ((((((....)))..))): in series [1], the Tm is 26 °C. In addition, in series [2], the folding enthalpy was -11.2 kcal/mol.

Turning to GCAAACGAAAGTTCTGC ((((((....))).))), in series [1], the Tm amounted to 37.2 °C. Further, the folding enthalpy in series [2] is -20.5 kcal/mol.

For the sequence GCAAACGAAAGTTGCTGC ((((((....)))..))), the Tm in series [1] worked out at 54.1 °C. Moreover, the folding enthalpy in series [2] is -22.2 kcal/mol.

With GCAAACGAAAGTTGGTGC ((((((....)))..))), the Tm in series [1] stood at 36.7 °C. Further, in series [2], the folding enthalpy was -22.5 kcal/mol.

As to GCAAACGAAAGTTGTTGC ((((((....)))..))), the Tm in series [1] turned out to be 32.9 °C. Besides, the folding enthalpy in series [2] is -22.5 kcal/mol.

For GCAAACGAAAGTTTCTGC ((((((....)))..))), the Tm in series [1] turned out to be 33.8 °C. Also, the folding enthalpy in series [2] was -14.9 kcal/mol.

As to GCAAACGAAAGTTTGTGC ((((((....)))..))), the Tm in series [1] was determined as 52.8 °C. Besides, the folding enthalpy in series [2] was -25.2 kcal/mol.

For GCAAACGAAAGTTTTTGC ((((((....)))..))), the Tm in series [1] was found to be 35.2 °C. Further, the folding enthalpy in series [2] was -16.1 kcal/mol.

Consider GCAAACGGAAACATTTGC (((((.(....).))))), for which the Tm in series [1] was found to be 36.7 °C. Moreover, the folding enthalpy in series [2] is -28.2 kcal/mol.

Consider GCAAACGGAAACGCTTGC ((((.((....)).)))), for which the Tm in series [1] worked out at 47.6 °C. For the same sequence, the folding enthalpy in series [2] was -35.1 kcal/mol.

With GCAAAGCGAAAGCCATGC (((..((....))..))), the Tm in series [1] came to 32.2 °C. Moreover, the folding enthalpy in series [2] is -12.3 kcal/mol.

GCAAAGCGAAAGCCTAGC ((.(.((....)).).)): the Tm in series [1] is 30.2 °C. The folding enthalpy in series [2] is -7.83 kcal/mol.

For GCAAAGCGAAAGCCTCGC ((.(.((....)).).)), the Tm in series [1] is 27.9 °C. In series [2], the folding enthalpy was -7.59 kcal/mol.

Regarding GCAAAGCGAAAGCGCTGC (((..((....))..))), the Tm in series [1] came to 57.4 °C. Further, the folding enthalpy in series [2] was -16.9 kcal/mol.

GCAAAGCGAAAGCTACGC ((..(((....)))..)): the Tm in series [1] is 40.8 °C. Also, in series [2], the folding enthalpy is -11 kcal/mol.

For the sequence GCAAAGCGAAAGCTAGGC ((..(((....)))..)), the Tm in series [1] was 48.3 °C. Moreover, the folding enthalpy in series [2] is -15.1 kcal/mol.

As for GCAAAGCGAAAGCTTCGC ((.((((....)))).)), the Tm in series [1] is 55.8 °C. The folding enthalpy in series [2] is -23.8 kcal/mol.

For the sequence GCAAAGCGAAAGCTTGC (((.(((....)))))), the Tm in series [1] stood at 64.5 °C. In addition, the folding enthalpy in series [2] was -23.8 kcal/mol.

With GCAAAGTCGAAAGACTGC (((..(((....)))))), the Tm in series [1] worked out at 47.8 °C. The folding enthalpy in series [2] is -19.5 kcal/mol.

For the sequence GCAAATGGAAACATTTAC (.(((((....))))).), the Tm in series [1] came out at 28.1 °C. In addition, the folding enthalpy in series [2] is -13.5 kcal/mol.

For the sequence GCAACAGGAAACTATTGC ((((.((....)).)))), in series [1], the Tm came to 31.8 °C. Further, in series [2], the folding enthalpy was -19.2 kcal/mol.

With GCAACAGGAAACTGTCGC ((.((((....)))).)), the Tm in series [1] was 44.2 °C. For the same sequence, the folding enthalpy in series [2] was -32.1 kcal/mol.

As to GCAACCGAAAGGTCTGC ((((((....))).))), in series [1], the Tm came to 47.6 °C. In addition, in series [2], the folding enthalpy was -22.7 kcal/mol.

For GCAACCGCGAAAGCGTGC (((..(((....)))))), the Tm in series [1] amounted to 44.7 °C. In addition, the folding enthalpy in series [2] is -14.3 kcal/mol.

GCAACCGGAAACAGTTGC (((((.(....).))))): the Tm in series [1] was determined as 45.7 °C. Also, the folding enthalpy in series [2] is -31.7 kcal/mol.

Regarding GCAACGCGAAAGCGCAGC ((..(((....)))..)), the Tm in series [1] turned out to be 48.1 °C. In addition, the folding enthalpy in series [2] is -11.7 kcal/mol.

For GCAACGCGAAAGCTGTGC (((..((....))..))), the Tm in series [1] was found to be 48.9 °C. Further, the folding enthalpy in series [2] is -15.2 kcal/mol.

GCAACGCGAAAGCTTAGC ((.(.((....)).).)): in series [1], the Tm is 28.5 °C. Further, the folding enthalpy in series [2] was -7.66 kcal/mol.

Take GCAACGCGAAAGCTTGGC ((.(.((....)).).)): in series [1], the Tm was determined as 38.5 °C. The folding enthalpy in series [2] is -11.5 kcal/mol.

With GCAACGTCGAAAGACTGC (((..(((....)))))), the Tm in series [1] worked out at 39.1 °C. In addition, the folding enthalpy in series [2] was -20.1 kcal/mol.

Turning to GCAACTCGAAAGAGCTGC (((.(((....))).))), the Tm in series [1] was 52.3 °C. For the same sequence, the folding enthalpy in series [2] is -46.6 kcal/mol.

GCAACTGGAAACGGTTGC (((((.(....).))))): in series [1], the Tm was determined as 54.2 °C. Besides, in series [2], the folding enthalpy is -45.2 kcal/mol.

For the sequence GCAAGACGAAAGTCGTGC (((.(((....))).))), in series [1], the Tm turned out to be 61.1 °C. For the same sequence, in series [2], the folding enthalpy is -32.2 kcal/mol.

Regarding GCAAGAGGAAACTTTTGC ((((.((....)).)))), the Tm in series [1] came to 39 °C. In series [2], the folding enthalpy is -26 kcal/mol.
